Assay outcomes deposited in PubChem by several laboratories.
NF-kB neuron act = activators of NF-kB expression in neurons, primary screen, cell-based, HTS; fold change at 12.5 µM; human neuronal cells, NF-kB reporter expression; hits give high values; 1.6% of 190,000 active; in the data active = fold change above about 3.3
STAT3 act = IL-6 driven STAT3 reporter potentiators, primary screen, U3A cells, luciferase, luminescence, MLSCN library; IL-6 STAT3-luciferase reporter; 100% = signal with IL-6 EC80 alone; activation (% of control), % at 5.6 µM; 0.91% of 190,000 active;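 active = activation above the screen-wide mean of compound activation plus 3 SD, cut at about 130% in these data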
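Test system: human U3A cells carrying STAT3-luciferase construct; control set: IL-6-only wells as 100% reference; timing: compound pre-incubation 1 h before IL-6, then 6 h stimulation at 37 °C; also added: IL-6 stimulus at 33 ng/mL final; evaluation: % activation versus median of IL-6-stimulated wells; detection: reporter luminescence signal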
STAT1 blocker = STAT1 signaling inhibitors, primary screen, cell-based, HTS, luciferase reporter; NIH 3T3 STAT1-luciferase reporter, IFN-gamma, luminescence; inhibition, % at 5.5 µM; 0.35% of 200,000 active; AID 920, 2007;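 active = inhibition above a set limit, the mean inhibition across all tested compounds plus 3 SD, cut at about 34% in these data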
STAT3 inh = IL-6 driven STAT3 reporter inhibitors, primary screen, U3A cells, luciferase, luminescence, MLSCN library | inhibition, % at 5.5 µM | 0.89% of 190,000 active | AID 862, 2007 | IL-6 STAT3-luciferase reporter; host cell line lacks STAT1;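 active = inhibition above the mean inhibition across all screened compounds plus 3 SD, cut at about 44% in these data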
APP 5'UTR act = activators of APP 5'UTR luciferase reporter, primary screen, SH-SY5Y cells | 1% of 190,000 active | SH-SY5Y APP 5'UTR luciferase reporter, luminescence; zero percent = DMSO vehicle wells | AID 1276, 2008 | activation, % at 2 µM;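 active = activation above a set limit, based on mean plus 3 SD of controls, cut at about 140% in these data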
STAT1 act = STAT1 signaling activators, primary screen, cell-based, HTS, luciferase reporter. activation (% of control), % at 5.5 µM. AID 932, 2007. 2.6% of 200,000 active. NIH 3T3 STAT1-luciferase reporter, IFN-gamma, luminescence; 100% = IFN-gamma alone, no compound;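 active = activation above the screen-wide mean activation plus 3 SD, cut at about 130% in these data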
Large screens that a line does not name were inactive. Sampled rows, rich in hits. Any-hit rate of the full collection: about 5.1%.

CN(C)S(=O)(=O)c1ccc2c(c1)C(CC(=O)O)NC2=O (centres undefined)	none
Cc1ccc(/C=N/NC(=O)c2ccccn2)o1	STAT1 act 130
Cc1cc(C(=O)CSc2nc3ccccc3[nH]2)c(C)n1C	NF-kB neuron act 4, APP 5'UTR act 149, STAT1 act 142
O=c1oc2ccccc2cc1-c1csc(NN=C2CCCCC2)n1	none
Cc1ccc(C2C(=O)N(C3CCCC3)CC(=O)N2CC2COc3ccccc3O2)cc1 (centres undefined)	none
Cc1ccccc1NC(=O)c1ccc(CN2CCC(Cc3ccccc3)CC2)cc1	STAT3 inh 50
N/C(Cc1cccs1)=N\OC(=O)COc1ccc(Br)cc1	none (no result: APP 5'UTR act)
CCOC(=O)N1CCN(c2cc(N3CCN(CC)CC3)c(F)cc2[N+](=O)[O-])CC1C (centres undefined)	none
Cc1nnc(NC(=O)C2COc3ccccc3O2)s1 (centres undefined)	STAT1 act 128.9
O=S(=O)(Cc1cc(-c2ccccc2Cl)no1)c1ccccc1	STAT1 act 132.0
Cc1cccc(-c2cc3c(nn2)-c2ccccc2C3=O)c1	NF-kB neuron act 6.9 (no result: APP 5'UTR act)
COc1ccc(C(=O)NC(=S)N2CCNC(=O)C2)cc1Br	none
COC(c1ccccc1)c1nnc(CCC(=O)N(C)CCCC2CCCC2)o1 (centres undefined)	none
CC/C(=N\NC(=O)c1c(-c2ccccc2)noc1C)c1ccc(C)o1	none
COc1ccccc1-c1cc(C(=O)Nc2cccnc2)no1	STAT1 act 131
CCN1CCCC1CNC(=O)c1cc2c(-c3cccc(OC)c3)nn(C)c2s1 (centres undefined)	none
Oc1c(Cl)cc(Cl)cc1/C=N/Nc1ncc(Br)cn1	none
O=C(CSc1nnc(-c2ccc(O)cc2)n1Cc1ccco1)c1cccs1	none
CCC(=O)N1c2ccccc2NC2=C(C(=O)CC(c3ccco3)C2)C1c1ccco1 (centres undefined)	none
Cc1nnsc1SCCNC(=O)Nc1ccc(Cl)cc1	none
O=C(CC(SCc1ccco1)c1ccc(O)cc1)c1cccs1 (centres undefined)	NF-kB neuron act 5.36
Cc1c(NC(=S)NC(=O)c2sc3ccccc3c2Cl)cccc1C(=O)O	APP 5'UTR act 186.2
COc1ccc(C(=O)/C=C/c2cn(CC(O)CN3CCOCC3)c3ccccc23)cc1 (centres undefined)	none
O=C(Nc1cnc2ccccc2c1)c1ccncc1	NF-kB neuron act 3.48, STAT1 act 129.5
C=CCn1c(=O)/c(=C/c2ccc(F)cc2)s/c1=C(\C#N)c1nnc2n1CCCCC2	none
CC(=O)Nc1c(C(=O)N2CCOCC2)sc2nc3c(cc12)COC(C)(C)C3	none
CC(=O)NS(=O)(=O)c1ccc(N=c2ssc3c2-c2ccc(C)cc2NC3(C)C)cc1	STAT1 act 134.0
O=c1[nH]c(NC2CCCCC2)nnc1Cc1ccccc1	none
O=C(CCNC(=O)c1ccc(Cl)cc1)Nc1ccc(F)cc1F	none (no result: APP 5'UTR act)
Cc1cccc(C(=O)N/N=C/c2ccc3c(c2)OCO3)n1	none
COc1ccccc1-n1cc(C(=O)NCC(=O)N2CCN(c3ccccc3)CC2)c2ccccc2c1=O	STAT1 act 135.6
N#CC1=C(N)OC2=C(CCc3ccccc32)C1c1ccccc1 (centres undefined)	NF-kB neuron act 4.7
Fc1ccc(OCc2nc(-c3cccs3)no2)cc1	STAT1 act 140.3
Cc1nc2ccc(NC(=O)Cc3cccs3)cc2s1	STAT1 act 136
CCOC(=O)C1C(=O)CC(C)(O)C(C(=O)OCC)C1c1ccc(N(CC)CC)cc1 (centres undefined)	none
Cc1ccc2nc(-c3ccc(NC(=O)COC(=O)c4cncc(Br)c4)cc3)sc2c1	NF-kB neuron act 6.48, APP 5'UTR act 152.5, STAT1 act 143.6
Clc1ccc(OCc2nnc(-c3ccccc3Br)o2)c(Cl)c1	NF-kB neuron act 4.05
COc1ccc(NC(C#N)c2ccccc2OCc2ccccc2)cc1 (centres undefined)	none
C=CCNC(=O)c1cc2c(C(F)(F)F)nn(C)c2s1	none
Nc1nc(CSc2ncccn2)nc(Nc2ccccc2)n1	STAT1 act 134.1
COc1ccc(CSc2ncnc3sccc23)cc1F	none (no result: NF-kB neuron act)
COc1ccc(NC2=Nc3ccccc3CC2)cc1	NF-kB neuron act 3.7, STAT1 act 132
Cc1nn(-c2ccccc2)c(C)c1/C=C/C(=O)OCC(=O)NC1CCS(=O)(=O)C1 (centres undefined)	none (no result: NF-kB neuron act)
O=C(Nc1ccc(F)cc1)c1nsc(Cl)c1Cl	NF-kB neuron act 5, STAT1 act 138
CCCC[n+]1c(-c2ccc(Cl)cc2Cl)csc1Nc1ccccc1	none
O=C(CNC(=O)c1ccc([N+](=O)[O-])cc1)c1ccccc1	STAT1 act 134
O=c1c2ccccc2[nH]c(=S)n1CCCN1CCN(C2CCCCC2)CC1	none
CCCCCn1cnc2c(sc3nc4c(cc32)CSC(C)(C)C4)c1=O	STAT1 act 137.7
Cc1ccc(S(=O)(=O)/N=C2/C=C(Sc3ncn[nH]3)C(=O)c3ccccc32)c(C)c1	STAT3 act 142.3
CCCn1c(Nc2ccccc2C)nc2ccccc21	none
O=C(/C=C/c1ccccc1[N+](=O)[O-])Nc1ccccc1	NF-kB neuron act 8.3, APP 5'UTR act 172
CCCCNC(=O)Nc1nc2ccc(CC)cc2s1	STAT1 act 144.3
CCOC(=O)c1oc2ccc(/C=N/O)c(Cl)c2c1C	STAT1 act 132
C=CCSC1=NC(=O)/C(=C/c2cccs2)S1	none
Cc1oncc1-c1csc(-c2ccccc2Cl)n1	STAT1 act 143.0
COc1ccc(-n2c(SCC(=O)NCC3CCCO3)nc3n[nH]c(C)c3c2=N)cc1 (centres undefined)	none
Cc1nc(-c2coc3cc(OCC(=O)O)ccc3c2=O)cs1	none
c1ccc(OCc2nc(-c3cccs3)no2)cc1	STAT1 act 144.9
Cc1ccc(CCNC(=O)CNC(=S)N(Cc2ccccc2)Cc2cccnc2)cc1	none
COc1ccc(Cn2c(CCCO)nc3ccccc32)cc1OC	none
Cc1cccc(C(=O)N[C@H](C(=O)Nc2cc(S(=O)(=O)N3CCCCC3)ccc2C)C(C)C)c1	none
O=C1c2ccccc2NC(c2ccccc2)N1/N=C/c1ccccc1 (centres undefined)	NF-kB neuron act 3.8
Cc1cc(C)n(-c2ccc(C(=O)Nc3cccnc3Cl)cc2)n1	none
CNC(=S)NC1CC2CCCC(C1)N2Cc1ccc(C)cc1 (centres undefined)	none
C/C(=N\Nc1ccccn1)c1cccs1	STAT1 act 136.6
NC1=NC(=O)/C(=C\C=C\c2ccccc2)S1	STAT1 act 134
Cn1c(O)c(C2=c3ccccc3=NC2=O)sc1=Nc1ccc(Cl)cc1	NF-kB neuron act 5.15
CCCCN(C)CCNC(=O)c1c[nH]c2ccc(S(=O)(=O)N(CC)CC)cc2c1=O	none
